System: Fibroblast
Assay: Multiplex assay against human fibroblast
Type: toxicity, cell-based
Outline: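 Per cents of healthy-nucleus cells form the tubulin, mitochondrial-mass and membrane-permeability phenotype values. Live cells were stained at seeding with Hoechst33342, BioTracker Green Microtubule Cytoskeleton Dye, MitoTracker Red and Annexin V Alexa Fluor 680. After compound addition they were imaged on a CQ1 microscope at 37°C and 5% CO2, and CellPathfinder machine-learning gating split them into Hoechst high-intensity objects or normal cells, normal cells into healthy, pyknosed or fragmented nuclei, and pyknosed cells into mitotic or apoptotic.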

[1] = 12 h, 1 µM, compound concentration 1 uM, replicate 1
[2] = 12 h, 1 µM, compound concentration 1 uM, replicate 2
[3] = 12 h, 10 µM, compound concentration 10 uM, replicate 1
[4] = 12 h, 10 µM, compound concentration 10 uM, replicate 2
[5] = 24 h, 1 µM, compound concentration 1 uM, replicate 1
[6] = 24 h, 1 µM, compound concentration 1 uM, replicate 2
[7] = 24 h, 10 µM, compound concentration 10 uM, replicate 1
[8] = 24 h, 10 µM, compound concentration 10 uM, replicate 2
[9] = 48 h, 1 µM, compound concentration 1 uM, replicate 1
[10] = 48 h, 1 µM, compound concentration 1 uM, replicate 2
[11] = 48 h, 10 µM, compound concentration 10 uM, replicate 1
[12] = 48 h, 10 µM, compound concentration 10 uM, replicate 2

## CCc1cc2cc(NS(=O)(=O)c3ccc(C#N)cc3)ccc2n(CC)c1=O
[1]
  Population Apoptotic (%): 42%
  Population Fragmented Nuclei (%): 16%
  Population Healthy Nuclei (%): 64%
  Population Hoechst High Intensity Objects (%): 1%
  Population Membrane Permeable-Phenotype (%): 1%
  Population Mitochondria Different-Phenotype (%): 3%
  Population Mitotic Cells (%): 57%
  Population Normal (%): 98%
  Population Pyknosed Nuclei (%): 18%
  Population Tubulin-Different-Phenotype (%): 24%
  Total Cell Count: 157
[2]
  Population Fragmented Nuclei (%): 27%
  Population Healthy Nuclei (%): 40%
  Population Hoechst High Intensity Objects (%): 6%
  Population Membrane Permeable-Phenotype (%): 9%
  Population Mitochondria Different-Phenotype (%): 7%
  Population Normal (%): 93%
  Population Pyknosed Nuclei (%): 32%
  Population Tubulin-Different-Phenotype (%): 39%
  Total Cell Count: 173
[3]
  Population Apoptotic (%): 42%
  Population Fragmented Nuclei (%): 18%
  Population Healthy Nuclei (%): 54%
  Population Hoechst High Intensity Objects (%): 1%
  Population Membrane Permeable-Phenotype (%): 1%
  Population Mitochondria Different-Phenotype (%): 5%
  Population Mitotic Cells (%): 57%
  Population Normal (%): 98%
  Population Pyknosed Nuclei (%): 26%
  Population Tubulin-Different-Phenotype (%): 65%
  Total Cell Count: 133
[4]
  Population Apoptotic (%): 18%
  Population Fragmented Nuclei (%): 19%
  Population Healthy Nuclei (%): 43%
  Population Hoechst High Intensity Objects (%): 5%
  Population Membrane Permeable-Phenotype (%): 12%
  Population Mitochondria Different-Phenotype (%): 6%
  Population Mitotic Cells (%): 81%
  Population Normal (%): 94%
  Population Pyknosed Nuclei (%): 37%
  Population Tubulin-Different-Phenotype (%): 74%
  Total Cell Count: 153
[5]
  Population Apoptotic (%): 53%
  Population Fragmented Nuclei (%): 19%
  Population Healthy Nuclei (%): 63%
  Population Hoechst High Intensity Objects (%): 5%
  Population Membrane Permeable-Phenotype (%): 1%
  Population Mitochondria Different-Phenotype (%): 4%
  Population Mitotic Cells (%): 46%
  Population Normal (%): 94%
  Population Pyknosed Nuclei (%): 17%
  Population Tubulin-Different-Phenotype (%): 26%
  Total Cell Count: 157
[6]
  Population Apoptotic (%): 43%
  Population Fragmented Nuclei (%): 26%
  Population Healthy Nuclei (%): 48%
  Population Hoechst High Intensity Objects (%): 6%
  Population Membrane Permeable-Phenotype (%): 9%
  Population Mitochondria Different-Phenotype (%): 8%
  Population Mitotic Cells (%): 56%
  Population Normal (%): 93%
  Population Pyknosed Nuclei (%): 25%
  Population Tubulin-Different-Phenotype (%): 51%
  Total Cell Count: 164
[7]
  Population Apoptotic (%): 50%
  Population Fragmented Nuclei (%): 19%
  Population Healthy Nuclei (%): 58%
  Population Hoechst High Intensity Objects (%): 2%
  Population Membrane Permeable-Phenotype (%): 1%
  Population Mitochondria Different-Phenotype (%): 6%
  Population Mitotic Cells (%): 50%
  Population Normal (%): 97%
  Population Pyknosed Nuclei (%): 22%
  Population Tubulin-Different-Phenotype (%): 59%
  Total Cell Count: 130
[8]
  Population Apoptotic (%): 32%
  Population Fragmented Nuclei (%): 22%
  Population Healthy Nuclei (%): 38%
  Population Hoechst High Intensity Objects (%): 9%
  Population Membrane Permeable-Phenotype (%): 6%
  Population Mitochondria Different-Phenotype (%): 12%
  Population Mitotic Cells (%): 67%
  Population Normal (%): 90%
  Population Pyknosed Nuclei (%): 39%
  Population Tubulin-Different-Phenotype (%): 72%
  Total Cell Count: 145
[9]
  Population Apoptotic (%): 52%
  Population Fragmented Nuclei (%): 24%
  Population Healthy Nuclei (%): 59%
  Population Hoechst High Intensity Objects (%): 3%
  Population Membrane Permeable-Phenotype (%): 0%
  Population Mitochondria Different-Phenotype (%): 4%
  Population Mitotic Cells (%): 47%
  Population Normal (%): 96%
  Population Pyknosed Nuclei (%): 15%
  Population Tubulin-Different-Phenotype (%): 27%
  Total Cell Count: 150
[10]
  Population Apoptotic (%): 37%
  Population Fragmented Nuclei (%): 33%
  Population Healthy Nuclei (%): 50%
  Population Hoechst High Intensity Objects (%): 5%
  Population Membrane Permeable-Phenotype (%): 12%
  Population Mitochondria Different-Phenotype (%): 8%
  Population Mitotic Cells (%): 62%
  Population Normal (%): 94%
  Population Pyknosed Nuclei (%): 16%
  Population Tubulin-Different-Phenotype (%): 60%
  Total Cell Count: 156
[11]
  Population Apoptotic (%): 60%
  Population Fragmented Nuclei (%): 17%
  Population Healthy Nuclei (%): 62%
  Population Hoechst High Intensity Objects (%): 1%
  Population Membrane Permeable-Phenotype (%): 1%
  Population Mitochondria Different-Phenotype (%): 12%
  Population Mitotic Cells (%): 40%
  Population Normal (%): 98%
  Population Pyknosed Nuclei (%): 19%
  Population Tubulin-Different-Phenotype (%): 61%
  Total Cell Count: 129
[12]
  Population Fragmented Nuclei (%): 30%
  Population Healthy Nuclei (%): 48%
  Population Hoechst High Intensity Objects (%): 7%
  Population Membrane Permeable-Phenotype (%): 18%
  Population Mitochondria Different-Phenotype (%): 7%
  Population Mitotic Cells (%): 39%
  Population Normal (%): 92%
  Population Pyknosed Nuclei (%): 20%
  Population Tubulin-Different-Phenotype (%): 69%
  Total Cell Count: 145
